Screening results (PubChem)
Shown is part of a subset that was picked to be rich in hits.
Avidin fluor = avidin bead compound fluorescence profile | Avidin beads, compound fluorescence 488/530 nm, flow cytometry; active compounds read high | fluorescence (KMESF) at 10 µM | 0.38% of 220,000 active; in the data active = fluorescence above about 47
ABCG2 block = inhibitors of human ABCG2 transporter, ABCB1 counter-screen; IgMXP3 cells, JC-1 efflux, flow cytometry; inhibition, % at 6.6 µM; 0.1% of 190,000 active; AID 1325;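 active = inhibition above 80%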;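 note: 0% = DMSO and 100% = nicardipine control wells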
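Test system: IgMXP3 (ABCG2) plus far-red-tagged CCRF-Adr (ABCB1) cells. Reagent: JC-1 dye as substrate. Timing: 10 min exposure at 25 °C with rotation, no wash. Measured by: flow cytometric JC-1 green MFI at 530 nm. Read-out: percent efflux inhibition, scaled nicardipine 100% to DMSO 0%. Control set: nicardipine and DMSO wells.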
PKD1 kinase inh = PKD1 (human) kinase inhibition. PKD1 kinase fluorescence polarization assay. Q15139. inhibition, % (concentration not given with the values). 0.056% of 200,000 active
ABCB1 inh = blocks JC-1 efflux by human ABCB1 transporter; P08183; CCRF-Adr cells, flow cytometry; inhibition, % at 6.6 µM; 0.067% of 190,000 active; AID 1326; in the data active = inhibition above about 40%;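 note: 0% = vehicle and 100% = reference inhibitor; higher value means more JC-1 retained so stronger ABCB1 efflux block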
Target sequence (P08183 whole entry, looked up): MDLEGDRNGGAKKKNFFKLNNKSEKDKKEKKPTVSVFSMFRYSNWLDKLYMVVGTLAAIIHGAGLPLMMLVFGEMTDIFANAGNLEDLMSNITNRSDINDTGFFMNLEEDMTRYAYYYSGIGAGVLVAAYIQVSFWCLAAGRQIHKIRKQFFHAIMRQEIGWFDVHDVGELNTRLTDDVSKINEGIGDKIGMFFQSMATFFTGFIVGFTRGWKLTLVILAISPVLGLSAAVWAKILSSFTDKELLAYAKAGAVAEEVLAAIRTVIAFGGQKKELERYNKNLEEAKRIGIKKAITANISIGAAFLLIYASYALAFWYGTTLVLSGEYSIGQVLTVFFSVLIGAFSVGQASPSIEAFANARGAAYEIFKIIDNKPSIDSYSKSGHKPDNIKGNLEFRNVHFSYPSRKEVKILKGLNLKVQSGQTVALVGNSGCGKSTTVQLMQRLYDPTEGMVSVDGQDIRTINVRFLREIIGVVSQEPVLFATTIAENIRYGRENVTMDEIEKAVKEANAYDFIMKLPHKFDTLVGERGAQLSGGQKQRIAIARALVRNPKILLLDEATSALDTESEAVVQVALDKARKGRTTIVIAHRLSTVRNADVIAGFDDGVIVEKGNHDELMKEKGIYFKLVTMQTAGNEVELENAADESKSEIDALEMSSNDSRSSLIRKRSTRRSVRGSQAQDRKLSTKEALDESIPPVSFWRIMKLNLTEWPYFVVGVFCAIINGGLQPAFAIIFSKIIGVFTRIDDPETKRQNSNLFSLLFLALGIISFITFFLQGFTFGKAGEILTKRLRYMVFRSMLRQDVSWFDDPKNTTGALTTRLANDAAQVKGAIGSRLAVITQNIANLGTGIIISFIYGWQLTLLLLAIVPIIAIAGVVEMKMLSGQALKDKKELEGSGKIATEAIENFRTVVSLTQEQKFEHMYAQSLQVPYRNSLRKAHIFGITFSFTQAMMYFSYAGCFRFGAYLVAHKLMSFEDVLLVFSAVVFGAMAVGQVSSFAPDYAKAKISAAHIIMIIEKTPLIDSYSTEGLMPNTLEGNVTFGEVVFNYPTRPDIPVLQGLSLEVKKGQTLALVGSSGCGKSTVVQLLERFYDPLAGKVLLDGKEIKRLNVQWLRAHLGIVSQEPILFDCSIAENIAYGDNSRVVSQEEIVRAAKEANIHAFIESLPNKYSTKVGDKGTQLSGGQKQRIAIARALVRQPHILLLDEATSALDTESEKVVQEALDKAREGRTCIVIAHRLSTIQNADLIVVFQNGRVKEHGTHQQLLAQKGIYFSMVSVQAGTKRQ
GSH fluor = GSH bead compound fluorescence profile; GSH beads flow cytometry, compound fluorescence 488/530 nm; active compounds read high; fluorescence (KMESF) at 10 µM; 0.25% of 190,000 active; AID 1776; in the data active = fluorescence above about 89;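 note: glutathione beads carrying GST-tagged Bcl family fusion proteins plus one bare bead set; values are compound well signal with DMSO vehicle wells as background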
L major viab = reduces viability of Leishmania major promastigotes | resazurin fluorescence viability | inhibition, % at 10 µM | 9% of 200,000 active | AID 1063;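 note: promastigotes grown with compound for 44 hours at 28 °C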
An asterisk follows results filed as active; / = not tested or not shown. Cut-off read from the data, not from the text of the source, unless noted: active = inhibition above about 50%; inactive = the rest.

SMILES	Avidin fluor	ABCG2 block	PKD1 kinase inh	ABCB1 inh	GSH fluor	L major viab
COc1cccc(CN2CCN(Cc3ccc(O)cc3)CC2CCO)c1 (centres undefined)	9	-0.4	-3.3	-0.4	12	69.3*
Cc1cc(N/N=C2\CC(C)CC(C)(C)C2)nc2ccccc12 (centres undefined)	27	2.4	-4.1	0.2	12	98.8*
C/C(=N\NC(=O)c1ccc(Cl)cc1)c1ccc(N2CCOCC2)cc1	3	3.1	0.9	0.6	10	-3.8
O=C(NCCN1CCOCC1)c1cnn2c(-c3ccccc3)cc(-c3ccccc3)nc12	14	3.8	9.2	5.1	24	99.2*
O=C(COc1ccccc1-c1ccccc1)NN=C1CCCC1	5	3.0	0.4	0.5	21	-1.0
O=C(COC(=O)c1cncc(Br)c1)NC1CCCCCC1	10	2.1	6.9	0.0	17	-8.0
O=C(COC(=O)C1CCN(S(=O)(=O)c2cccs2)CC1)Nc1ccc(F)cc1F	7	/	/	/	/	/
CC1CN(c2ccc([N+](=O)[O-])nc2)CC(C)O1 (centres undefined)	25	0.4	-8.0	0.1	6	-5.3
O=C(Nc1cccc([N+](=O)[O-])c1)c1cnccn1	5	24.1	1.5	-0.1	6	64.8*
CCS(=O)(=O)c1ccc(O)c(NC(=O)c2cc(OC)c(OC)c(OC)c2)c1	14	0.4	-2.5	0.2	11	0.6
Cc1ccc(N/N=C(\Cc2nc3ccccc3[nH]2)c2ccccc2)cc1	14	7.4	5.5	0.5	10	88.0*
Cc1ccc2nc(-c3ccccc3)c(CN3CCSCC3)n2c1	11	1.1	5.6	1.0	18	62.6*
CCSc1ncc(/C=N/Nc2ccc(Cl)cc2)n1C	8	3.3	2.2	-0.7	35	78.3*
COc1ccc(/C=N/Nc2ncnc3c2[nH]c2ccccc23)c(OC)c1OC	10	52.8	0.4	2.5	7	65.8*
O=C(CNC(=O)c1cccc(F)c1)N/N=C/c1cc(Br)ccc1OCc1ccccc1	14	3.8	1.2	0.4	2	51.1*
Cc1cccc(Nc2nc(-c3ccccn3)cs2)n1	8	6.1	7.2	0.3	29	100.4*
O=C(CCSc1ccccn1)c1ccccc1	9	5.2	-6.3	0.3	13	76.6*
CC(=O)N=c1sc2c3ccccc3ccc2n1C	23	1.3	2.6	0.4	17	63.4*
COc1cccc2sc(Nc3nc4ccc(NC(C)=O)cc4s3)nc12	8	-14.1	-4.3	-1.9	/	85.4*
CCOC(=O)c1c(C)[nH]c(C)c1C(=O)COC(=O)/C=C/c1cccc(C(F)(F)F)c1	12	0.8	-3.1	0.1	7	59.4*
COc1ccc(NC(=O)c2ccc(C)cc2)c(OC)c1	2	4.5	-13.6	0.3	6	-2.4
CCOC(=O)c1cnc2c(C)cccc2c1NCc1ccco1	11	4.4	-2.4	0.9	23	55.5*
CC(C)C[C@H](NC(=O)OC(C)(C)C)c1nnc(SCc2cccc(F)c2)o1	9	-0.1	-8.7	0.6	14	68.5*
O=C(CSc1ccc2c(c1)OCCO2)Nc1ccc2c(c1)OCO2	21	28.3	-1.9	0.9	25	-0.3
COc1ccc(C2C(C#N)=C(C)NC3=C2C(=O)CC(C)(C)C3)cc1 (centres undefined)	7	0.3	-1.1	0.0	5	0.6
CCn1c(SCC(=O)Nc2ccccc2N2CCOCC2)nnc1-c1ccccc1	16	-0.1	3.1	0.2	15	1.7
Nn1c(COc2ccc(Cl)cc2)n[nH]c1=S	9	10.9	7.2	1.8	27	-6.2
Cc1c(C(=O)N2CCc3ccccc3C2)oc2ccc(S(=O)(=O)N3CCCCCC3)cc12	8	15.8	0.9	6.0	8	66.0*
O=C(/C=C/Nc1ccccc1)c1ccccc1	3	18.0	3.8	0.3	36	-6.6
O=C(NCC(O)CN1CCOCC1)c1ccc([N+](=O)[O-])cc1 (centres undefined)	5	3.8	1.3	0.7	22	-6.4
